Screening results (PubChem)
MEKK3 PB1 HTS – modulators of MEKK3-MEK5 PB1 binding, primary screen, biochemical, wildtype MEKK3, multiplex bead flow cytometry, Alexa488-MEK5; Mitogen-activated protein kinase kinase kinase 3 (Homo sapiens), Q99759; bead-based flow cytometry, Alexa488-MEK5 binding to MEKK3; actives lie on both sides; 0 = blocked by unlabeled MEK5, 100 = vehicle; actives 1.4% (n = 290,000); binding response (% of control), % at 10 µM;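 active = binding response more than 3 SD above or below the average of its plate-row segment, actives on both sides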;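 also: Alexa488 bead fluorescence after subtracting the streptavidin-only scavenger bead signal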
Target sequence (Q99759 whole entry, looked up): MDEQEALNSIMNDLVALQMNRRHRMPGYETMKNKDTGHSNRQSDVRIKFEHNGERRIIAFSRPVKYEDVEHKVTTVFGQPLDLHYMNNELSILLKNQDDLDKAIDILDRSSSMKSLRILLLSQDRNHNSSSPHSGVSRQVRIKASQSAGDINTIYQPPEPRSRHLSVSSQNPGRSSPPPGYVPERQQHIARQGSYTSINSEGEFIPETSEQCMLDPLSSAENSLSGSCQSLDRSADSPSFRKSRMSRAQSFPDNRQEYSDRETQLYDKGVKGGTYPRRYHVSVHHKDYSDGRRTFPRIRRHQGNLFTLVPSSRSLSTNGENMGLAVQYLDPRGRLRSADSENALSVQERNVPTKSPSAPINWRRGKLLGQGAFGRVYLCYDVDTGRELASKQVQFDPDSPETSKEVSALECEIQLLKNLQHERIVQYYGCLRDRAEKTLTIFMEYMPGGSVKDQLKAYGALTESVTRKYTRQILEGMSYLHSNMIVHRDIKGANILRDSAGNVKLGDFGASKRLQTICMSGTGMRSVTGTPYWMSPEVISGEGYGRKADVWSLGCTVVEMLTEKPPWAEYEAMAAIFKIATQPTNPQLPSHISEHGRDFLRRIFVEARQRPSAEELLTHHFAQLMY
MEKK2wt PB1 HTS – modulators of MEK5 binding to wildtype MEKK2, primary screen, biochemical, multiplex bead flow cytometry, Alexa488-MEK5 | Alexa488-MEK5 binding to MEKK2 WT; actives lie on both sides | actives 1.1% (n = 290,000) | binding response (% of control), % at 10 µM | Mitogen-activated protein kinase kinase kinase 2 (Homo sapiens), Q9Y2U5; in the data active = binding response below about 67% or above about 130%
B2AR ag – beta2AR agonists driving receptor internalization, primary screen, cell-based, FAP fluorogen, flow cytometry; Am2.2-beta2AR cells; response, % (test concentration not listed); actives 0.43% (n = 340,000);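 active = response above a set limit, near 3 SD of response in nonfluorescent compounds, cut at about 42% in these data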
Dynein transport – inhibitors of GR-EGFP nuclear translocation, primary screen, dynein cargo transport inhibitor project, imaging, high-content, 3617.4 mouse cells | test concentration mostly 20 µM; stimulated with dexamethasone, 1 µM; stronger effect = lower value | z-score, hits read low | actives 0.47% (n = 220,000) | AID 1381, 2008;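 active = plate z-score of nuclear minus cytoplasmic receptor signal below a set negative limit, without overly bright fluorescence or cell loss, cut at about -3.5 in these data, passing the limit was not always enough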;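 also: z-score of nuclear minus cytoplasmic ring GR-EGFP intensity difference per well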
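Buffer or medium: tet-free medium with charcoal-stripped serum / Also added: dexamethasone agonist, 1.0 µM final, for 30 min / Timing: induction 48 h, compound 1 h, agonist 30 min / Measured by: high-content fluorescence imaging after fixation / Read-out: nuclear-to-cytoplasmic GR-EGFP distribution per well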
MEKK2 mut-MEK5 – MEK5 binding signal on mutant MEKK2 PB1, primary screen, biochemical, multiplex bead flow cytometry, Alexa488-MEK5; Alexa488-MEK5 binding to MEKK2 mutant; actives 0.35% (n = 290,000); percent response, % at 10 µM; AID 1530, 2009; in the data active = percent response above about 24%, passing the limit was not always enough
ATG4B inh – ATG4B protease inhibitors, primary screen, biochemical, fluorescence, uHTS. Cysteine protease ATG4B (Homo sapiens), Q9Y4P1. ATG4B cleavage of LC3-PLA2, NBD-HPC fluorescence, 1 h. inhibition, % at 8.33 µM. actives 0.51% (n = 340,000). AID 504462, 2011; in the data active = inhibition above about 40%
MEKK2wt confirm – modulators of MEK5 binding to wildtype MEKK2, confirmation, biochemical, single concentration, multiplex bead flow cytometry; shares compounds with MEKK3 PB1 HTS; Alexa488-MEK5 binding to MEKK2 WT; actives lie on both sides; binding response (% of control), % at 10 µM; actives 2.4% (n = 5,900); AID 1892, 2009; in the data active = binding response below about 16% or above about 210%; inactive = in between
MEKK2mut-MEK5 – mutant MEKK2 PB1-MEK5 binding signal retest – biochemical, single concentration, multiplex bead flow cytometry, confirmation. AID 1893, 2009. actives 2% (n = 5,900). shares compounds with MEKK3 PB1 HTS. percent response, % at 10 µM. Alexa488-MEK5 binding to MEKK2 mutant; in the data active = percent response mostly above about 71%, no sharp cut-off; inactive = mostly below about 38%;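 also: higher means compound restores mutant binding toward wildtype level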
MEKK3-MEK5 inh – MEKK3 wild-type PB1 binding to MEK5, inhibitors, confirmation, biochemical, bead multiplex flow cytometry, single concentration, wildtype. binding response (% of control), % at 10 µM. actives 1.8% (n = 5,900). AID 1894, 2009. shares compounds with MEKK3 PB1 HTS. Alexa488-MEK5 binding to MEKK3; stronger effect = lower value;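 active = binding response below 72% of control, or above a set upper limit, though filed actives all read lower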
A number is an active result; 0 = inactive; - = not tested or not shown; [ ] = remark or other dose. A selection: hits, their analogues and other compounds. The true share with any hit is near 2.9%.

SMILES	MEKK3 PB1 HTS	MEKK2wt PB1 HTS	B2AR ag	Dynein transport	MEKK2 mut-MEK5	ATG4B inh	MEKK2wt confirm	MEKK2mut-MEK5	MEKK3-MEK5 inh
CCCCCN=CC1=C(O)CC(c2ccccc2)CC1=O (stereo not drawn)	0	0	0	0	0	0	-	-	-
COc1ccc(-c2nc(C#N)c(N3CCOCC3)o2)cc1OC	77.0[inhibitor]	0	0	0	0	0	0	0	0
C=C1CCC[C@]2(C)C[C@H]3OC(=O)C(CNC(C)CCCC(C)C)[C@H]3CC12 (stereo partly drawn)	0	138	0	-	0	0	0	0	0
CCCCn1c(NC(=O)c2ccco2)c(S(=O)(=O)c2ccc(C)cc2)c2nc3ccccc3nc21	0	0	0	0	0	0	-	-	-
CCCCN(C)CCNC(=S)Nc1ccc2nc(N3CCN(CC)CC3)cc(C)c2c1	0	134	0	-	0	0	0	0	0
CCN(CC)CC(=O)Nc1ccc2c(c1)Nc1ccccc1CC2	0	135	0	0	0	0	0	0	0
O=C(Nc1ccnn1C1CCN(Cc2ccc(OC(F)F)cc2)CC1)C1CCCC1	0	135	0	-	0	0	0	0	0
CCc1cc(CNC(=O)c2cc(COc3ccc(C)nc3)on2)on1	0	0	0	-	0	0	-	-	-
Cc1cc(OCC(=O)NC(C)(C)C)ccc1Cl	128	0	0	0	0	0	0	0	0
CCNC1=C(Cl)C(=O)c2ccccc2C1=O	0	0	0	0	0	0	-	-	-
COc1ccc(C(=NNc2ccccc2C(=O)O)c2ccc(OC)cc2)cc1	150	0	0	0	0	0	0	0	0
C#CCOCCOCCOCCNc1nc(N2CCN(C(=O)[C@H](CCCCN)n3cc(C(N)CO)nn3)CC2)nc(N2CCN(C(=O)[C@H](CCC(=O)O)n3cc(C(N)CC(C)C)nn3)CC2)n1 (stereo partly drawn)	0	0	-	0	0	-	-	-	-
Cc1nnc(SCC(=O)NCc2ccccc2Cl)n(N)c1=O	130	0	0	0	0	0	0	0	0
COC(=O)c1ccc(COc2cc(C)ccc2C)o1	0	0	0	-	0	0	-	-	-
CCC1CCCCN1C(=O)CSc1n[nH]c(N)n1 (stereo not drawn)	-	-	0	-	-	0	-	-	-
CCCCNc1cc(C(=O)O)cc(S(N)(=O)=O)c1Oc1ccccc1	0	16[inhibitor]	0	0	0	0	0	0	0
Cc1ccc(Cn2cnc3c(cnn3C(C)(C)C)c2=O)cc1	0	0	0	0	0	0	-	-	-
Cc1nc2ccccc2c2oc(C(=O)N3CCC(N4CCCCC4)CC3)cc12	0	138	0	0	26	0	0	0	0
Cc1cc(C(=O)CN2c3cccc4cccc(c34)S2(=O)=O)c(C)n1C	-	-	0	-	-	0	-	-	-
CCc1ccccc1NC(=O)CSc1nc(C)c(C)o1	0	0	0	-	0	0	-	-	-
Cc1nc(P(=O)(c2ccccc2)c2ccccc2)c(N2CCOCC2)o1	131	0	0	0	0	0	0	0	0
C#CCOCCOCCOCCNc1nc(N2CCN(C(=O)C([C@@H](C)CC)n3cc(C(N)CC(C)C)nn3)CC2)nc(N2CCN(C(=O)[C@H](CCC(=O)O)n3cc(C(N)Cc4ccc(O)cc4)nn3)CC2)n1 (stereo partly drawn)	0	0	0	0	0	0	-	-	-
CCSc1ncnc2sc(C)c(C)c12	53[inhibitor]	0	0	0	0	0	0	0	0
C#CCOCCOCCOCCNc1nc(N2CCN(C(=O)[C@H](Cc3ccc(O)cc3)n3cc([C@@H](N)CC(C)C)nn3)CC2)nc(N2CCN(C(=O)[C@H](Cc3ccc(O)cc3)n3cc([C@@H](N)CC(C)C)nn3)CC2)n1	0	188.0	-	0	69.0	-	227.0	95.0	0
CC1(c2ccccc2)NC(=O)N(CC#N)C1=O (stereo not drawn)	0	0	0	0	0	0	-	-	-
SMILES	MEKK3 PB1 HTS	MEKK2wt PB1 HTS	B2AR ag	Dynein transport	MEKK2 mut-MEK5	ATG4B inh	MEKK2wt confirm	MEKK2mut-MEK5	MEKK3-MEK5 inh
C[C@@H]1C[C@H]2[C@@H]3CCC4=CC(=O)C=C[C@]4(C)[C@@]3(F)[C@@H](O)C[C@]2(C)[C@H]1C(=O)CO	122	0	0	0	0	0	0	0	0
O=C(N=Nc1c(O)[nH]c2ccccc12)c1cccs1	0	0	0	0	0	0	-	-	-
COc1ccc(N(CC(=O)Nc2cccc(C)c2)S(=O)(=O)c2ccc(C)cc2)cc1OC	0	0	0	-	0	0	-	-	-
O=C(COC(=O)Cc1c(Cl)cccc1Cl)Nc1ccccc1-c1ccccc1	0	0	0	0	0	0	-	-	-
COc1ccc(NC(=O)COc2coc(CN3CCN(c4ccccc4)CC3)cc2=O)cc1	-	-	0	-	-	0	-	-	-
COc1ccc(Cl)cc1NC(=O)CNc1ccccc1CN(C)C1CCCCC1	0	154	0	0	0	0	0	0	0
COc1ccccc1N1CCN(C(=S)Nc2ccc(F)cc2)CC1	0	0	0	-	0	0	-	-	-
CCOCCOC(=O)C1=C(C)N(C)C(=O)NC1c1ccccc1Cl (stereo not drawn)	1.0[inhibitor]	0.0[inhibitor]	0	0	0	0	0	0	0
O=C(CSc1cccc[n+]1[O-])N1CCCc2ccccc21	0	25.0[inhibitor]	0	0	0	0	0	0	0
Cc1cc(NC(=O)c2ccc(COc3ccccc3Cl)o2)no1	0	0	0	0	0	0	-	-	-
Cc1cccc(N(C(=O)c2snc(C(N)=O)c2N)C(C(=O)NCC2CCCO2)c2cccs2)c1 (stereo not drawn)	0	0	0	0	0	0	-	-	-
CCN(CC(O)CON=C1c2ccccc2-c2ccccc21)S(=O)(=O)c1ccc(C)cc1 (stereo not drawn)	141	0	0	0	0	0	0	0	0
Cc1noc(C)c1COc1ccc(C(=O)N2CCCC(C(N)=O)C2)cc1 (stereo not drawn)	0	0	0	-	0	0	-	-	-
CCCNc1nc(Cl)nc(Nc2ccc(Cl)cc2)n1	0	0	0	-	0	0	-	-	-
